Screening data (PubChem)
FLuc stim CS – affects firefly luciferase, flagging false hits in luciferase stimulation screens; P08659; ATPlite luciferase biochemical, luminescence, 10 min; 0 = ATP-free wells, 1 = DMSO control; activation factor at 10 µM; 200,000 tested, under 10 active;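 active = luciferase activation factor, scaled between plate controls, of at least 2 with compound at 10 µM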
Target sequence (P08659 whole entry, looked up): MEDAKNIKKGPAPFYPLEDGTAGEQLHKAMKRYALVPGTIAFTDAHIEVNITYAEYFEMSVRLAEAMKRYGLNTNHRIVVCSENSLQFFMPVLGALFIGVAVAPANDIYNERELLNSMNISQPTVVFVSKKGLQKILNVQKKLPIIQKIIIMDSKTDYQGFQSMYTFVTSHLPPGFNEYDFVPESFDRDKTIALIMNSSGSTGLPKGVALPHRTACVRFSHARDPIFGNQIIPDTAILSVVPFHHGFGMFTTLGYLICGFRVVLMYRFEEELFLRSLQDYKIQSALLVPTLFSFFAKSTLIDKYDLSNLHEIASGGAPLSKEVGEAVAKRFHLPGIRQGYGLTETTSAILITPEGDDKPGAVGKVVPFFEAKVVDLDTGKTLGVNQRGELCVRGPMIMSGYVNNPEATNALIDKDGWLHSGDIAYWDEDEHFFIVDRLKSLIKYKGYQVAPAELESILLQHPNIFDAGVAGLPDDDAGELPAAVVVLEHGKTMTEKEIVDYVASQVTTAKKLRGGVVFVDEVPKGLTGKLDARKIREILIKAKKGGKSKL
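test system = cell-free luciferase reagent | medium = PBS as buffer for the ATP substrate | dosing = test compounds dosed from 2 mM stocks in 100% DMSO | incubation = 10 min at ambient temperature | detection = luminescence measurement of luciferase light output | benchmarks = low control with PBS replacing ATP, high control enzyme plus ATP without compound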
C8 TRAIL sens – caspase-8 TRAIL sensitization | NB7+C8 cells + TRAIL, ATPlite viability luminescence | inhibition (viability loss, TRAIL sensitization), % at 10 µM | 1% of 360,000 active | AID 624354;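 active = compounds causing at least 50% loss of cell viability in the single-dose screen, relative to plate controls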
FLuc inh counter – Photinus pyralis luciferase inhibition counter-screen | ATPLite firefly luciferase biochemical luminescence, 10 min | 1.5% of 200,000 active | inhibition, % at 10 µM;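 active = inhibition above about 50% when tested at 10 µM, limit read from the data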
PPC-1+TRAIL kill – PPC-1 cancer cell killing with TRAIL present; PPC-1 cells + TRAIL, ATPLite viability luminescence; cell killing (% activity), % at 4 µM or 5 µM; 0.41% of 220,000 active; AID 1443;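 active = cell killing above 50% in the first pass at 4 µM, then a duplicate retest at 5 µM averaging 50% or more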;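 also: plate controls were cells with TRAIL plus DMSO for no effect and medium-only wells lacking cells for full effect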
Starred values were filed as active, the others as inactive; · = not tested or not shown. In the library only some 1.6% were active in any assay of this set; here they are far more common.

SMILES	FLuc stim CS	C8 TRAIL sens	FLuc inh counter	PPC-1+TRAIL kill
Cc1cccc(C(=O)NCCC(=O)Nc2ccc(F)c([N+](=O)[O-])c2)c1	·	4	·	·
O=C(Nc1nc2ccccc2[nH]1)c1cccc(Cl)c1	·	42	·	·
Cc1nn(-c2ccccc2)c(Cl)c1CN(C(=O)CCl)c1cccc2ccccc12	1.1	97*	-6	-3
CCOC(=O)c1nn(-c2ccc(F)cc2)cc1O	0.8	7	24	3
O=C(COc1ccc2c(c1)CCC2)Nc1ccccn1	·	84*	·	·
O=C(CCS(=O)(=O)c1ccc(Br)cc1)Nc1ccccc1Cl	·	-5	·	·
COc1cccc(/C=C/C(=O)c2ccc[nH]2)c1	0.5	9	52*	35
O=C(NCCc1ccccc1)c1ccc([N+](=O)[O-])cc1	0.3	39	66*	12
O=C(CNC(=S)N(Cc1ccccc1)Cc1cccnc1)NC1CCCC1	1.1	10	-6	21
Cc1ccc2nc(C(C)(C)C)c(Cc3cccc(F)c3)n2c1	·	-8	·	·
O=C(Nc1ccc(Br)cc1F)c1ccc2c(c1)OCCO2	·	54*	·	·
Cc1ccc(S(=O)(=O)N2CCC(C(=O)O)CC2)cc1	1.1	3	-7	12
Cc1ccc2nc(-c3ccc(NS(=O)(=O)c4ccc(F)c(F)c4)cc3)sc2c1	0.5	31	55*	20
COc1cccc(/C=N/NC(=O)c2cc3c(OC)cccc3[nH]2)c1OC	1	-5	-2	8
Cc1ccc2nc(-c3ccccc3N)[nH]c2c1	0.2	33	80*	47
N#CCC(=O)Nc1ccc(C(=O)OCC(=O)N2CCN(C(=O)c3ccco3)CC2)cc1	·	2	·	·
CCOC(=O)c1sc(NC(=O)C2CC(=O)N(c3ccc(C)cc3)C2)nc1C (centres undefined)	·	-10	·	·
CN(C)c1ccc(/C=C/c2nc3ccccc3c(=O)[nH]2)cc1	·	91*	·	·
C/C(=N\NC(=O)c1cc(-c2ccco2)nc2ccccc12)c1cccnc1	0.5	8	53*	16
CCn1cc(C(=O)N[C@H](C(=O)NCCCO)C(C)C)c(=O)c2cc3c(cc21)OCO3	·	-10	·	·
CC(=O)Nc1cc(-c2cccc(C(=O)NCCN(C)C)c2)cn2c(-c3cccc(C(F)(F)F)c3)cnc12	·	65*	·	·
Cc1cc(/C=N/NC(=O)c2cccs2)c(C)n1-c1cnccn1	0.5	15	55*	18
COc1ccc2c(c1OC)C(=O)N1c3ccccc3COC21 (centres undefined)	0.3	47	72*	25
Cc1ccc(-c2cc(C(=O)n3cnc4ccccc43)c3ccccc3n2)cc1C	0.3	67*	69*	48
COc1cccc(/C=N/Nc2nc3ccccc3n3cnnc23)c1O	0.6	54*	37	34
SMILES	FLuc stim CS	C8 TRAIL sens	FLuc inh counter	PPC-1+TRAIL kill
N/C(=N\OC(=O)c1cccc(F)c1)c1ccccc1	0.1	74*	91*	20
O=C(NCCc1ccccc1)C(=O)NCc1ccncc1	0.5	-5	50*	13
Cc1ccc(C(=O)N/N=C\C=C\c2ccccc2[N+](=O)[O-])cn1	1	3	1	33
Clc1nc2ccccc2cc1/C=N/Nc1nc2ccccc2[nH]1	0.1	83*	88*	37
CNC(=O)COc1coc(CN2CCN(c3cccc(Cl)c3)CC2)cc1=O	·	-10	·	·
COc1cc(/C=N/NC(=Nc2ccc(C)cc2)c2nc3ccccc3s2)ccc1O	0.7	52*	29	-2
COc1ccc(-c2cc3nc4n(c(=O)c3s2)CCCCC4)cc1	·	27	·	31
CN1CCc2nc(NC(=O)c3cccc(S(=O)(=O)N4CCc5ccccc54)c3)sc2C1	1	2	1	3
CC(C(=O)Nc1nc2ccccc2s1)n1cc([N+](=O)[O-])cn1 (centres undefined)	1	-7	-3	18
COc1ccc2oc(C(=O)Nc3nc(C)cs3)c(C)c2c1	·	60*	·	·
COc1ccc(NC(=O)C(c2ccc(C#N)cc2)n2c(=O)c(-c3cc4ccccc4[nH]3)nc3ccccc32)cc1 (centres undefined)	·	11	·	·
CS(=O)(=O)c1ncc(Cl)c(C(=O)Nc2ccc(OC(F)F)cc2)n1	·	72*	·	·
O=C1CC(Sc2nnnn2C2CCCCC2)C(=O)N1c1ccccc1 (centres undefined)	0.4	5	57*	7
Cc1ccc2nc(-c3ccccc3)nn2c1	·	76*	·	·
OC[C@@H]1CN(Cc2ccc(Cl)cc2)C[C@H](n2cnc3c(NC4CC4)ncnc32)O1	·	-12	·	·
CCN(CC)S(=O)(=O)c1cc(NC(=O)Cn2ncc(Cl)c(Cl)c2=O)ccc1C	·	62*	·	17
COc1cccc(N=C2CC(C)(C)CC(=O)/C2=C(/O)c2ccccc2)c1	1	2	-1	17
Cc1c(-c2ccc(Br)cc2)nc2ccccn12	0.5	16	46	20
O=S(=O)(c1ccc(Br)cc1Cl)N1CCN(CCO)CC1	1.1	0	-7	-9
COc1ccc(S(=O)(=O)N2CCN(C(=O)c3ccc4ccccc4n3)CC2)cc1	·	-5	·	·
COc1ccc(-c2cn3ccccc3n2)cc1OC	0.2	60*	77*	31
CCCn1c(O)c(/C=C2\C=NN=C2c2ccccc2)sc1=S	1	76*	-4	-1
CNc1c2cccc(C)c2nc2c(C(=O)NCCN(C)C)cccc12	·	74*	·	·
